Assay [1] addresses Protein kinase C alpha type (Homo sapiens) (UniProt P17252). The experiment in a line: Inhibition of recombinant human N-terminal His6-tagged PKCalpha (1 to 672 residues) expressed in baculovirus infected Sf21 cells assessed as remaining activity at 1 uM using Histone H1 as substrate incubated for 30 mins in presence of [gamma-33P]ATP by filter binding method relative to control.

The target of assay [2] is Insulin receptor-related protein (Homo sapiens) (UniProt P14616). Put plainly: Inhibition of recombinant human N-terminal His6-tagged IRR (944 to 1236 residues) expressed in baculovirus infected Sf21 cells assessed as remaining activity at 1 uM using MBP as substrate incubated for 30 mins in presence of [gamma-33P]ATP by filter binding method relative to control.
Assay [3] concerns the target Calcium/calmodulin-dependent protein kinase type 1 (Homo sapiens) (UniProt Q14012). Put plainly: Inhibition of recombinant human N-terminal GST-tagged CAMK1alpha (2 to 369 residues) expressed in Escherichia coli assessed as remaining activity at 10 uM using YLRRRLSDSNF as substrate incubated for 30 mins in presence of [gamma-33P]ATP by filter binding method relative to control. The method, boiled down:
(§1)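 Run robotically for 30 min at 21 °C under linear conditions. Compound at 1 or 10 µM. Percentage activity remaining versus control without compound, triplicate mean ± S.D.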

Assay [4] has as its target Inhibitor of nuclear factor kappa-B kinase subunit epsilon (Homo sapiens) (UniProt Q14164). Put plainly: Inhibition of recombinant human N-terminal GST-tagged IKKepsilon (1 to 716 residues) expressed in baculovirus infected Sf21 cells assessed as remaining activity at 1 uM using MBP as substrate incubated for 30 mins in presence of [gamma-33P]ATP by filter binding method relative to control. The method, boiled down:
(§2)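 Incubation was 30 min at room temperature (21 °C) under conditions linear with time and enzyme amount. Activity is reported as percent of control lacking compound, triplicate mean ± S.D.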

The next assay addresses mTORC1 (Homo sapiens) (UniProt P42345+Q8N122+Q9BVC4). To be noted: HEK293, dose 30-1000 nM, time 30.0 min.
Assay [5] addresses Mitogen-activated protein kinase 8 (Homo sapiens) (UniProt P45983). Put plainly: Inhibition of recombinant human His6-tagged JNK1alpha1 (1 to 384 residues) expressed in baculovirus infected Sf21 cells assessed as remaining activity at 10 uM using ATF2 as substrate incubated for 30 mins in presence of [gamma-33P]ATP by filter binding method relative to control. The method, boiled down:
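Robotic radiometric panel assay, 30 min at room temperature (21 °C), with 10 mM magnesium acetate. […] Compound at 1 or 10 µM. Residual activity expressed relative to compound-free control; triplicate average ± S.D.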

Assay [6] concerns the target Ribosomal protein S6 kinase alpha-1 (Homo sapiens) (UniProt Q15418). Put plainly: Inhibition of recombinant human N-terminal His6-tagged RSK1 (1 to 735 residues) expressed in baculovirus infected Sf21 cells assessed as remaining activity at 1 uM using KKLNRTLSVA as substrate incubated for 30 mins in presence of [gamma-33P]ATP by filter binding assay relative to control.

Assay [7] concerns the target Serine/threonine-protein kinase BRSK2 (Homo sapiens) (UniProt Q8IWQ3). The experiment in a line: Inhibition of recombinant human N-terminal His6-tagged BRSK2 (2 to 674 residues) expressed in baculovirus infected Sf21 cells assessed as remaining activity at 10 uM using KKLNRTLSFAEPG as substrate incubated for 30 mins in presence of [gamma-33P]ATP by filter binding method relative to control. The method, boiled down:
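Assays ran 30 min at 21 °C, robotically and in the linear range. Remaining activity is given relative to incubations lacking compound, as the average of triplicate determinations ± S.D.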

Assay [8] concerns the target Phosphatidylinositol 4-phosphate 3-kinase C2 domain-containing subunit beta (Homo sapiens) (UniProt O00750). Put plainly: Inhibition of PI3KC2beta (unknown origin) assessed as remaining activity at 10 uM using phosphatidylinositol as substrate incubated for 30 mins in presence of ATP relative to control. The method, boiled down:
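PI3KC2β assayed with 20 μM phosphatidylinositol, 0.2 mM ATP, 2 mM MgCl2, in Tris/HCl pH 7.5 with CHAPS, 30 min at room temperature. Stopped with EDTA, product detected by time-resolved FRET competition with PtdIns3P–biotin and SGK PX domain. Activity as % of no-compound control, triplicate.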

Assay [9] addresses Phosphorylase b kinase gamma catalytic chain, skeletal muscle/heart isoform (Homo sapiens) (UniProt Q16816). Put plainly: Inhibition of recombinant human N-terminal GST-tagged PHKgamma1 (2 to 297 residues) expressed in Escherichia coli assessed as remaining activity at 10 uM using phosphorylase b peptide as substrate incubated for 30 mins in presence of [gamma-33P]ATP by filter binding method relative to control. The method, boiled down:
as §2

Assay [10] concerns the target Serine/threonine-protein kinase PAK 4 (Homo sapiens) (UniProt O96013). Put plainly: Inhibition of recombinant human N-terminal GST-tagged PAK4 (2 to 519 residues) expressed in Escherichia coli assessed as remaining activity at 10 uM using RRRLSFAEPG as substrate incubated for 30 mins in presence of [gamma-33P]ATP by filter binding method relative to control. The method, boiled down:
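Radiometric kinase panel run robotically at room temperature (21 °C) for 30 min, linear in time and enzyme. […] Activity is expressed as percent of control without compound, from triplicate determinations ± S.D.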

Assay [11] addresses AMPK alpha1/beta2/gamma1 (Homo sapiens) (UniProt O43741+P54619+Q13131). Put plainly: Inhibition of recombinant N-terminal His6-tagged human AMPKalpha1 (11 to 559 residues)/AMPKbeta2 (1 to 272 residues)/AMPKgamma1 (1 to 331 residues) expressed in baculovirus infected Sf21 cells assessed as remaining activity at 10 uM using SAMS as substrate incubated for 30 mins in presence of [gamma-33P]ATP by filter binding method relative to control. The method, boiled down:
as §1

The target of assay [12] is Dual specificity tyrosine-phosphorylation-regulated kinase 1A (Homo sapiens) (UniProt Q13627). Put plainly: Inhibition of recombinant human N-terminal GST-tagged DYRK1A (1 to 502 residues) expressed in Escherichia coli assessed as remaining activity at 10 uM using KKISGRLSPIMTEQ as substrate incubated for 30 mins in presence of [gamma-33P]ATP by filter binding method relative to control. The method, boiled down:
as §1

Assay [13] has as its target Serine/threonine-protein kinase 3 (Homo sapiens) (UniProt Q13188). The experiment in a line: Inhibition of recombinant human N-terminal GST-tagged MST2 (2 to 491 residues) expressed in baculovirus infected Sf21 cells assessed as remaining activity at 10 uM using MBP as substrate incubated for 30 mins in presence of [gamma-33P]ATP by filter binding method relative to control. The method, boiled down:
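Panel assays were run for 30 min at 21 °C, within the linear range for time and enzyme. […] Results are percent activity remaining relative to compound-free control, averaged from triplicate ± S.D.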

mTORC1 (Homo sapiens), sequence (Q8N122 whole entry, looked up, other chains not shown, the tested form may be a part): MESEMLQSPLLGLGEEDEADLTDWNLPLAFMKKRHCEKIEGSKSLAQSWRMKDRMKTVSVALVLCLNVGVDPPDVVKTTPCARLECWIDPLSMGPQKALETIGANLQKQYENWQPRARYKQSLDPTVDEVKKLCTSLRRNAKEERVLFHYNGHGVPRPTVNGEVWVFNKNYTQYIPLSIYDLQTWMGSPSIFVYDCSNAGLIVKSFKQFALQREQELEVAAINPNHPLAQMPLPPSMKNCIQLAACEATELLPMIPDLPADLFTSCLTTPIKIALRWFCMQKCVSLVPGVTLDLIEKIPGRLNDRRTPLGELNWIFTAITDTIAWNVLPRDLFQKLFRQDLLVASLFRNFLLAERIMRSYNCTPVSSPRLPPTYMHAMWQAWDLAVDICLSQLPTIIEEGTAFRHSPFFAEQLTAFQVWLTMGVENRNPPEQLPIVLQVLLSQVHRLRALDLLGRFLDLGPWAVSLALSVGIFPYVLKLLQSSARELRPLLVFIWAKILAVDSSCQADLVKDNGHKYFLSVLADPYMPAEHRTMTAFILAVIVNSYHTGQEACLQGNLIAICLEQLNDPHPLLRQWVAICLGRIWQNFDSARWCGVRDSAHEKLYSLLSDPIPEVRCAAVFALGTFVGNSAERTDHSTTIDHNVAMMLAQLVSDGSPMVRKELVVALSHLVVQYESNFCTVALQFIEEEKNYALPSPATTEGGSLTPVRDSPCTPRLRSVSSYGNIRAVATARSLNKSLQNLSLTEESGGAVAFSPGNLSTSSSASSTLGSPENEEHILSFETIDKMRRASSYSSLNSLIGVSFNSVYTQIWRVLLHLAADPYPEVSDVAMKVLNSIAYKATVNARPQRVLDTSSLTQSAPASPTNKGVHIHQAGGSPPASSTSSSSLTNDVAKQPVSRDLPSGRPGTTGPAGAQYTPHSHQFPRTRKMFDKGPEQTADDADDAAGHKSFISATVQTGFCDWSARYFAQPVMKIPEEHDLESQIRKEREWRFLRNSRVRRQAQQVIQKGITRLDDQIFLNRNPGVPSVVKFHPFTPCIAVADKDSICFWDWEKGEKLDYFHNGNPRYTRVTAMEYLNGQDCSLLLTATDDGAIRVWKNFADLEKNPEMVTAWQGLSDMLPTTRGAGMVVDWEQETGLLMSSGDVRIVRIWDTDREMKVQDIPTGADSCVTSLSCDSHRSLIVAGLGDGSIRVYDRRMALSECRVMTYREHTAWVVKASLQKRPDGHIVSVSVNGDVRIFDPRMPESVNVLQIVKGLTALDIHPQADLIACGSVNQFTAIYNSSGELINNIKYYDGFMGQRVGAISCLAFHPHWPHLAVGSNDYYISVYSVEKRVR
mTORC1 (Homo sapiens), sequence (Q9BVC4 whole entry, looked up, other chains not shown, the tested form may be a part): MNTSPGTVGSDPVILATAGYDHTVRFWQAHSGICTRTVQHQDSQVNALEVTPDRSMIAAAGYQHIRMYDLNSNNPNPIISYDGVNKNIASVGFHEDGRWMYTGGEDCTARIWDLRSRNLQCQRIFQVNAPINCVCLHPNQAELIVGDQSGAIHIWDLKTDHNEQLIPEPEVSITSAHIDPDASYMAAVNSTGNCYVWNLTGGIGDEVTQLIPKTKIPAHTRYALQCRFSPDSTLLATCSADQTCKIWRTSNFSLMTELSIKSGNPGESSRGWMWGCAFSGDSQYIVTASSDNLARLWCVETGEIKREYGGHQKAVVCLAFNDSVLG
Calcium/calmodulin-dependent protein kinase type 1 (Homo sapiens), sequence (Q14012 whole entry, looked up, the tested form may be a part): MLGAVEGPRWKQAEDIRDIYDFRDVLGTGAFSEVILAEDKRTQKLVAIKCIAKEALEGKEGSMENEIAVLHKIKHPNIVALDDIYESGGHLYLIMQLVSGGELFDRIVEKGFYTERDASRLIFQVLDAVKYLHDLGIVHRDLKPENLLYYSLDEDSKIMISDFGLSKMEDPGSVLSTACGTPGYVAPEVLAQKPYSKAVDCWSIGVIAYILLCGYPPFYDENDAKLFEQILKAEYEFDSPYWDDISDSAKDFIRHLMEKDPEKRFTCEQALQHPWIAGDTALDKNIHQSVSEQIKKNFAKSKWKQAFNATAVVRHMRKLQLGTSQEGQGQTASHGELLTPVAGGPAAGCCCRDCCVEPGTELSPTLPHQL
Inhibitor of nuclear factor kappa-B kinase subunit epsilon (Homo sapiens), sequence (Q14164 whole entry, the tested form may be a part): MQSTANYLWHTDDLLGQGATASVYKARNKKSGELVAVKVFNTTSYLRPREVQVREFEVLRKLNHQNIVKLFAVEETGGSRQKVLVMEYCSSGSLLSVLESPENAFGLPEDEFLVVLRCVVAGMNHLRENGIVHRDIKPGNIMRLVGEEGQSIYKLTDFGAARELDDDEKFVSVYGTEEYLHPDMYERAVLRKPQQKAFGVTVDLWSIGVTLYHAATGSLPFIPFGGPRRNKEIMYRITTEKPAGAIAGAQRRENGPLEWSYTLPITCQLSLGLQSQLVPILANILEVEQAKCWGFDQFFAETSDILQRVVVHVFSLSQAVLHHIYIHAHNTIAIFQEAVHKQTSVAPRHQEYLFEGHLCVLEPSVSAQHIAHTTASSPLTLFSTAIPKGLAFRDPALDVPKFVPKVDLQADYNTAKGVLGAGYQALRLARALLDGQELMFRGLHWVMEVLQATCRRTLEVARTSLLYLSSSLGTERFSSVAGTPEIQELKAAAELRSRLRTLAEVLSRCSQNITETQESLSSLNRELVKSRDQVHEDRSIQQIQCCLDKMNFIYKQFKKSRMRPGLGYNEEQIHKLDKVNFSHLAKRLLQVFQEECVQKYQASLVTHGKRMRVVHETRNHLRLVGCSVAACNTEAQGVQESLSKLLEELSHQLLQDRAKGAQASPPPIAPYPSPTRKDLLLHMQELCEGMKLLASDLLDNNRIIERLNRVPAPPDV
AMPK alpha1/beta2/gamma1 (Homo sapiens), sequence (O43741 whole entry, looked up, the tested form may be a part): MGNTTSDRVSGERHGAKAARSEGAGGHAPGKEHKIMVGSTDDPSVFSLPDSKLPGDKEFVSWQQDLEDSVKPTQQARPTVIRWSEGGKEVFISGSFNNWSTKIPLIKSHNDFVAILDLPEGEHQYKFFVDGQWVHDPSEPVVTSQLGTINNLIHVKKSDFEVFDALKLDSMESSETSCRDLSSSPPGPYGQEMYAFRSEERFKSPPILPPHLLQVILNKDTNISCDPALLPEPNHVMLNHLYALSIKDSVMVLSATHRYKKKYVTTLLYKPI
AMPK alpha1/beta2/gamma1 (Homo sapiens), sequence (P54619 whole entry, looked up, the tested form may be a part): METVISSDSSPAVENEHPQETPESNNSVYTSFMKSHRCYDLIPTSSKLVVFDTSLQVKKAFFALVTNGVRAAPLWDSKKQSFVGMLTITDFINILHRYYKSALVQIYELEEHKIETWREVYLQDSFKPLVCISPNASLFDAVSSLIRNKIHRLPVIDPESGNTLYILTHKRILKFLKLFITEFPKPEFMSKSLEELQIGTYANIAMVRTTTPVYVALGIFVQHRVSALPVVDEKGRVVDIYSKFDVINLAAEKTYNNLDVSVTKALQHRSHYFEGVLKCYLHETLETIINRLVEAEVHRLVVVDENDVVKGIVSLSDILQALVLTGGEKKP
AMPK alpha1/beta2/gamma1 (Homo sapiens), sequence (Q13131 whole entry, looked up, the tested form may be a part): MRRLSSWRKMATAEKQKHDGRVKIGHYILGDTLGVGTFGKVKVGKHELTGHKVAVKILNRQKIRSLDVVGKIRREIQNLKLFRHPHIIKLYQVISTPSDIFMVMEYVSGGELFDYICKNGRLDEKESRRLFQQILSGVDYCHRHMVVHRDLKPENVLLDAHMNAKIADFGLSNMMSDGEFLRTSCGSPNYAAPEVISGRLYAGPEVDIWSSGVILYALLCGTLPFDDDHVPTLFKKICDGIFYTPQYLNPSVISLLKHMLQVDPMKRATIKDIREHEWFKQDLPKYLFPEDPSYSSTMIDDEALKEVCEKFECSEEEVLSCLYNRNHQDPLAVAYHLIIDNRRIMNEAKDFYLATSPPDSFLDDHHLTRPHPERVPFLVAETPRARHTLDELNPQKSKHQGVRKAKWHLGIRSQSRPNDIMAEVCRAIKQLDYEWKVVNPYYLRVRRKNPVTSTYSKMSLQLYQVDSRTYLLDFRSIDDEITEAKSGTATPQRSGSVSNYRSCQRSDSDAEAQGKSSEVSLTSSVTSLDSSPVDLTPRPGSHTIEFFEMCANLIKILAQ
Ribosomal protein S6 kinase alpha-1 (Homo sapiens), sequence (Q15418 whole entry, the tested form may be a part): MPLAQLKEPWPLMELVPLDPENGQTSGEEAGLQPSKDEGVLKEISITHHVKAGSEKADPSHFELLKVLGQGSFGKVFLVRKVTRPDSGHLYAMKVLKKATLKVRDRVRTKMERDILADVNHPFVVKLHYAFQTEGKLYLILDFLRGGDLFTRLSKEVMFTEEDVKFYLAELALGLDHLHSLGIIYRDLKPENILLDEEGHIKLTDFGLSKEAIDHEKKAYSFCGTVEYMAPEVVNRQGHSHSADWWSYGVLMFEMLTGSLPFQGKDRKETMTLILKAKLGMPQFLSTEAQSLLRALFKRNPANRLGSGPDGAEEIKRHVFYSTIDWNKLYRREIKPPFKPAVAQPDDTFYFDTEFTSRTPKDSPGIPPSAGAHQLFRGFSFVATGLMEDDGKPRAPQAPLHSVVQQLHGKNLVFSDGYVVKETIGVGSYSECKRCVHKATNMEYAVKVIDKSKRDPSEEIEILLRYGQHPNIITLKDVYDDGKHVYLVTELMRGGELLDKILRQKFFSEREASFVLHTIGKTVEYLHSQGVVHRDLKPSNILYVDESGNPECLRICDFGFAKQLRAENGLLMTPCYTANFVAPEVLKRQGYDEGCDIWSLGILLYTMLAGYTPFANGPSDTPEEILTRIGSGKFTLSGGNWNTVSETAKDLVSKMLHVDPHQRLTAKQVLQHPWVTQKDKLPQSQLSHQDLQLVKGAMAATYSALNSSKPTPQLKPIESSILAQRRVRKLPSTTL

In the case of `COc1ccc(-c2ccc3c(N4CCOCC4)nc(N4C[C@@H](C)O[C@@H](C)C4)nc3n2)cc1CO` [Ku-0063794], the Activity in assay [1] stood at 106%; in assay [2], 105%; in assay [3], 101%; in assay [4], 99%; in assay [5] it was 93%; in [6], 100%. The Activity in [7] amounted to 72%; in [8], 82%; in assay [9], 116%; in assay [10], 75%; in [11], 106%; in [12], 80%. For the same compound, the Activity in [13] worked out at 102%. Moreover, the inhibition entry on mTORC1 (Homo sapiens) is “Dose-Dependent Effect”.

These data come from ChEMBL document CHEMBL5678799 (Biochem J, 2009).
